From PubChem BioAssay
Compounds with a hit are over-represented: about 1.8% of the library has one in this group of screens.
PLK1 kinase inh: human PLK1 kinase inhibitors, primary screen, biochemical, TR-FRET. 97,000 tested, 0.53% active. inhibition, % at 10 µM. AID 619, 2007. recombinant PLK1 kinase, TR-FRET peptide phosphorylation;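 active = inhibition of 50% or more in the single-concentration screen; inactive = inhibition below 50%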;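 note: 0% = DMSO max control and 100% = H-89 dihydrochloride min control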
LYP act: LYP phosphatase activators, primary screen, biochemical, DiFMUP fluorescence, 2 µM. activation, % at 2 µM. Tyrosine-protein phosphatase non-receptor type 22 (Homo sapiens), Q9Y2R2. 96,000 tested, 0.11% active. recombinant LYP; 0 = plate median, 100 = signal doubled;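 active = activation at 2 µM above a set limit, the mean plus 5 SD, cut at about 37% in these data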
EphB4 ephrin blk: EphB4-ephrin-B2 interaction antagonists, primary screen, biochemical, TNYL-RAW peptide probe, fluorescence polarization | AID 720, 2007 | inhibition, % at 7 µM | 97,000 tested, 0.15% active | EphB4 LBD / TNYL-RAW-Alexa532 peptide | Ephrin type-B receptor 4 (Homo sapiens), P54760;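 active = inhibition above the screen-wide mean inhibition plus 3 SD, cut at about 15% in these data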;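 note: 0% = DMSO wells and 100% = excess unlabeled TNYL-RAW peptide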
LYP inh 2: PTPN22 phosphatase inhibitors, primary screen, biochemical, DiFMUP fluorescence, 2 µM. recombinant LYP catalytic domain. 96,000 tested, 0.21% active. Tyrosine-protein phosphatase non-receptor type 22 (Homo sapiens), Q9Y2R2. inhibition, % at 2 µM;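 active = inhibition at 2 µM at or above a set limit, the screen mean plus 3 SD, cut at about 24% in these data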;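 note: 0% = DMSO with enzyme and 100% = enzyme fully blocked by orthovanadate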
Rev-RRE block: HIV-1 Rev-RRE binding inhibitors, primary screen, biochemical, FRET, protein-RNA interaction | 97,000 tested, 0.79% active | AID 704, 2007 | Rev peptide-RRE RNA binding | P05866 | inhibition, % at 8 µM;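 active = inhibition above the screen-wide mean plus 3 SD, cut at about 35% in these data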;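 note: 0% = median DMSO wells and 100% = median Neomycin B control wells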
Target sequence (P05866 whole entry, looked up): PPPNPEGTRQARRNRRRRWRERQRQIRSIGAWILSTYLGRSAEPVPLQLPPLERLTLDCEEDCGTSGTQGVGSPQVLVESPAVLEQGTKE
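Test system – labelled RRE RNA duplex and labelled Rev peptide · Signal – fluorescein-to-Cy5 FRET, 480 nm excitation · Evaluation – % inhibition of FRET ratio versus controls · Benchmarks – DMSO low control, neomycin B high control · Incubation – 5 min RNA-compound premix plus 15 min binding step, 25 °C · Medium – HEPES pH 7.5 salt buffer with EDTA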
Plk1 PBD FP: Plk1 polo box domain binding inhibitors, primary screen, biochemical, fluorescence polarization; Serine/threonine-protein kinase PLK1 (Homo sapiens), P53350; Plk1 PBD phosphopeptide binding; inhibition, %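 (tested at about 20 µM)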; 97,000 tested, 0.13% active; in the data active = inhibition above about 34%, passing the limit was not always enough
Starred values were filed as active, the others as inactive; . = not tested or not shown; [ ] = another dose, or the depositor's remark.

SMILES | PLK1 kinase inh | LYP act | EphB4 ephrin blk | LYP inh 2 | Rev-RRE block | Plk1 PBD FP
CN(C)c1ccc(/C=C/c2ccncc2)cc1 | -20 | -6 | -3 | 10 | 72* | -19
Cc1ccc(NC(=O)CN2C(=O)S/C(=C\c3ccc(-c4cccc(C(=O)O)c4C)o3)C2=O)cc1 | 5 | -54 | -2 | 56* | 7 | 13
O=C(O)CCN1C(=O)/C(=C/c2ccc(-c3nc4ccccc4s3)o2)SC1=S | -17 | -22 | 2 | 24* | 34 | -43
CCOc1cc(C(=O)Nc2cccc3ncccc23)cc(OCC)c1OCC | 11 | 2 | 6 | -3 | 8 | -16
COc1ccc(NC(=O)c2c(C(F)(F)F)nn(C)c2SCc2ccccc2Cl)cc1 | 9 | . | 0 | . | 11 | 24
CCc1nc2ccc(C)cc2c(C(=O)NC2CCCCC2C)c1C (stereo not drawn) | -7 | 5 | 6 | 0 | 1 | -34
CCOC(=O)CC(=O)CSc1nc2c(C)c(C)ccc2cc1C | -13 | -27 | -3 | 24* | 6 | 20
Cc1c(NCc2cc(Cl)ccc2O)c(=O)n(-c2ccccc2)n1C | -3 | 14 | -5 | -12 | -2 | -10
CC(=O)Cc1nsc(NC(=O)c2cn(-c3ccccc3)nc2-c2ccc(Br)cc2)n1 | -16 | 1 | -2 | 0 | 11 | 4
Cc1ccc2cc3c(N)c(C(=O)N4CC(=O)Nc5ccccc54)sc3nc2c1 | -18 | -16 | 2 | 17 | 67* | 8
Cc1ccc(CNCCC2=CCCCC2)cc1 | -4 | 1 | -4 | 0 | -16 | -7
CC(C)c1ccccc1NC(=O)c1cccc(NC(=O)c2ccccc2)c1 | 0 | -2 | -3 | 3 | 18 | -18
C=CCNc1oc(/C=C/c2ccccc2)nc1C#N | -23 | 11 | -2 | -7 | 4 | -22
O=S(=O)(Nc1nc(-c2sccc2Cl)cs1)c1cc(Cl)ccc1Cl | -8 | -24 | 6 | 26* | 4 | -1
COC(=O)c1cc(NC(=O)c2ccccc2)c(=O)oc1C/C=N\OCc1ccc(Cl)cc1Cl | -4 | -7 | -3 | 8 | 48* | -8
COc1ccc(CCN(Cc2cc3cccc(C)c3[nH]c2=O)C(=O)NC2CCCCC2)cc1OC | -1 | -8 | -5 | 9 | 4 | 24
Cc1cc2oc(=O)cc(CN3CCc4ccccc43)c2cc1Cl | -9 | -2 | 0 | 0 | 3 | -6
COc1ccc(S(=O)(=O)Cc2ccc(C(=O)N3CCN(c4ccccc4F)CC3)o2)cc1 | 63* | . | -2 | . | 9 | -3
N#C/C(=C/c1ccc(N2CCOCC2)o1)c1ccc(Cl)cc1 | -6 | -10 | 4 | 13 | 113*[fluorescence artefact?] | -127
COc1ccc(/C=C\C(=O)c2c(O)ccc3c(C)cc(=O)oc23)cc1OC | -2 | -6 | -1 | 4 | -6 | 7
Cc1cc(C(=O)N/N=C/c2cccc([N+](=O)[O-])c2)c(C)o1 | -5 | -2 | -6 | 4 | -3 | -43
Cc1ccc(NC(=O)CN2C(=O)S/C(=C\c3cccn3C)C2=O)cc1 | -11 | -6 | -9 | 10 | 9 | 18
O=C(NCc1ccco1)c1cccn2c(=O)c3cc4ccccc4cc3nc12 | 0 | -13 | 8 | 15 | 57* | 0
C/C(=N\NC(=O)c1[nH]c2c([N+](=O)[O-])cc(C)cc2c1-c1ccccc1)c1cccnc1 | -8 | 3 | 10 | -1 | 0 | 27
O=C(Nc1nc2n(n1)C(c1ccc(Cl)cc1)CC(c1ccc(Cl)cc1)N2)c1ccco1 (stereo not drawn) | 0 | -2 | 21* | 1 | 9 | -4
SMILES | PLK1 kinase inh | LYP act | EphB4 ephrin blk | LYP inh 2 | Rev-RRE block | Plk1 PBD FP
Cc1cccc(NC(=O)Cc2coc3ccc4ccccc4c23)n1 | 1 | -1 | 10 | 4 | 9 | -4
N#C/C(=C\c1cc(Cl)cc(Cl)c1O)C(=O)NC1CCCCC1 | 4 | -6 | 7 | 11 | 45* | -105
CC1(C)Cc2c(cnn2-c2ccccc2)-c2c1c1ccccc1n2CC(O)CBr (stereo not drawn) | -8 | 5 | 2 | -5 | 3 | -12
OCCCc1nc2n(n1)C(c1ccccc1)C=C(c1ccccc1)N2 (stereo not drawn) | -14 | 2 | 5 | -5 | 30 | -7
Cc1ccc(-c2ccc(/C=C(\C#N)C(=O)Nc3cc(C)nn3-c3ccccc3)o2)cc1 | -9 | -4 | 1 | 1 | 103*[fluorescence artefact?] | 41
NC(=O)C[n+]1cccc2ccccc21 | -13 | 12 | 0 | -6 | 37* | 0
COc1cc(C)c(CNc2cccc(C)c2)cc1C | -2 | 3 | 0 | -4 | 8 | -8
Cc1ccc(C(=O)/C=C/c2ccccc2)o1 | -14 | 10 | 4 | -7 | 80* | -12
CN(C)c1ccc(-c2nc3ccccc3n2C)cc1 | -7 | 20 | -4 | -20 | 0 | -5
CCOC(=O)/C(C#N)=C\C=C1C=CN(C)C=C1 | -33 | 10 | -12 | -8 | 130*[fluorescence artefact?] | -133
Cc1ccc(NC2SC(=O)N(CC(=O)O)C2=O)cc1 (stereo not drawn) | -6 | -4 | -4 | 5 | 12 | 20
O=C1CC(=C(c2ccccc2)c2ccccc2)C(=O)N1CCCCN1CCN(c2ccccc2)CC1 | 1 | -19 | 3 | 19 | 7 | -8
Cc1cc(-c2nnc3n2N=C(c2ccc(-c4ccccc4)cc2)CS3)n[nH]1 | -12 | -3 | 1 | 1 | 17 | 1
COC(=O)C(NC(=O)c1ccc(C)cc1)(Nc1cccc(C)n1)C(F)(F)F (stereo not drawn) | -1 | -4 | 8 | 2 | 8 | 1
Cc1cc(-c2c(C)[nH]n(-c3ccc(Cl)cc3)c2=O)n[nH]1 | -13 | -82 | -2 | 82* | -1 | -19
COc1cccc2c1C(=O)c1ccc3ccccc3c1C2=O | -10 | -1 | 1 | 1 | 5 | -3
CC1CCCC(C)N1c1nnc(NC(=O)c2cc(-c3ccc(Br)cc3)on2)s1 (stereo not drawn) | -23 | -4 | 5 | 2 | 8 | 25
C=CCN1C(=O)C2(NNc3ccccc3O2)c2ccccc21 (stereo not drawn) | -11 | 10 | -2 | -14 | 69* | -61
N#CC1=C(N)C(C#N)(C#N)C(c2ccc[nH]2)C2CCCC=C12 (stereo not drawn) | 17 | -8 | 7 | 4 | 63* | -66
COc1ccc2c(c1)CC/C(=C\Nc1ccc3c(c1)OCO3)C2=O | 7 | -7 | -3 | 4 | 32 | -35
